# According to ChEMBL document CHEMBL3400013, “Synthesis and biological activity evaluation of hydrazone derivatives based on a Tröger's base skeleton” (Bioorg Med Chem, 2015):
# Activity calls are given as the source filed them. The calls are words filed in the database; no cut-off is given here.
# Legend:
# Nucleic Acid [1] = assay: Binding affinity to DNA (unknown origin) assessed as DNA intercalation by UV-visible spectrophotometry in presence of Fe3+; format: nucleic-acid assay
# BJ [2] = assay: Selectivity index, ratio of IC50 for human BJ cells to IC50 for human CCRF-CEM cells; format: functional; settings: pooled result: one value given for 2 cell lines, strains, targets or settings
# K562 [3] = assay: Selectivity index, ratio of IC50 for human MRC5 cells to IC50 for human K562 cells; format: functional
# BJ [4] = assay: Selectivity index, ratio of IC50 for human BJ cells to IC50 for human K562-TAX cells; format: functional
# A549 [5] = assay: Selectivity index, ratio of IC50 for human BJ cells to IC50 for human A549 cells; format: functional
# A549 [6] = assay: Selectivity index, ratio of IC50 for human MRC5 cells to IC50 for human A549 cells; format: functional
# BJ [7] = assay: Selectivity index, ratio of IC50 for human BJ cells to IC50 for human HCT116 cells; format: functional
# HCT-116 [8] = assay: Selectivity index, ratio of IC50 for human MRC5 cells to IC50 for human HCT116 cells; format: functional
# BJ [9] = assay: Selectivity index, ratio of IC50 for human BJ cells to IC50 for human p53-/- HCT116 cells; format: functional
# HCT-116 [10] = assay: Selectivity index, ratio of IC50 for human MRC5 cells to IC50 for human p53-/- HCT116 cells; format: functional
# [11] = Cytostatic activity against human CEM-DNR cells after 72 hrs by MTT assay; format: functional, cell-based
# Procedure, shortened: (§1)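 Cells were seeded at 25,000–30,000 per well and pre-incubated for 24 h at 37°C in 5% CO2. Four-fold compound dilutions were added in duplicate and incubated for 72 h. MTT was added for 1–4 h, and formazan was dissolved in 10% aq SDS (pH 5.5) overnight at 37°C. OD was read at 540 nm. IC50 came from dose-response curves, mean ± SD of eight independent experiments.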
# K562 [12] = assay: Cytostatic activity against human K562 cells after 72 hrs by MTT assay; format: functional, cell-based; settings: K562, 72 h; procedure, shortened: as §1
# [13] = Cytostatic activity against human HCT116 cells after 72 hrs by MTT assay; format: functional, cell-based; settings: HCT-116, 72 h; procedure, shortened: as §1
# [14] = Cytostatic activity against human p53-/- HCT116 cells after 72 hrs by MTT assay; format: functional, cell-based; settings: HCT-116, 72 h; procedure, shortened: as §1
# CCRF-CEM [15] = assay: Induction of apoptosis in human CCRF-CEM cells assessed as apoptotic cells at IC50 after 24 hrs by propidium iodide staining-based flow cytometry; format: functional
# Procedure, shortened: (§2)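 Cells were then fixed in 70% ethanol, washed in hypotonic citrate buffer, treated with RNase (50 µg/mL) and stained with propidium iodide. Flow cytometry used a 488 nm laser. Apoptosis was scored as the percentage of particles with propidium content below G0/G1.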
# CCRF-CEM [16] = assay: Induction of apoptosis in human CCRF-CEM cells assessed as apoptotic cells at 5 times IC50 after 24 hrs by propidium iodide staining-based flow cytometry; format: functional; procedure, shortened: as §2
# CCRF-CEM [17] = assay: Cell cycle arrest in human CCRF-CEM cells assessed as accumulation at G0/G1 phase at 5 times IC50 after 24 hrs by propidium iodide staining-based flow cytometry; format: functional; procedure, shortened: as §2
# CCRF-CEM [18] = assay: Cell cycle arrest in human CCRF-CEM cells assessed as accumulation at S phase at IC50 after 24 hrs by propidium iodide staining-based flow cytometry; format: functional; procedure, shortened: as §2
# CCRF-CEM [19] = assay: Cell cycle arrest in human CCRF-CEM cells assessed as accumulation at G2/M phase at IC50 after 24 hrs by propidium iodide staining-based flow cytometry; format: functional; procedure, shortened: as §2
# CCRF-CEM [20] = assay: Cell cycle arrest in human CCRF-CEM cells assessed as accumulation at G2/M phase at 5 times IC50 after 24 hrs by propidium iodide staining-based flow cytometry; format: functional; procedure, shortened: as §2
# CCRF-CEM [21] = assay: Induction of apoptosis in human CCRF-CEM cells assessed as mitotic cells at IC50 after 24 hrs by pH3Ser10+ labeling-based flow cytometry; format: functional
# CCRF-CEM [22] = assay: Induction of apoptosis in human CCRF-CEM cells assessed as mitotic cells at 5 times IC50 after 24 hrs by pH3Ser10+ labeling-based flow cytometry; format: functional
# CCRF-CEM [23] = assay: Induction of apoptosis in human CCRF-CEM cells assessed as inhibition of DNA synthesis at 5 times IC50 after 24 hrs by propidium iodide/BrdU staining by flow cytometry; format: functional; parameters: scale not given: the % may be the effect or the level left
# CCRF-CEM [24] = assay: Induction of apoptosis in human CCRF-CEM cells assessed as inhibition of RNA synthesis at 5 times IC50 after 24 hrs by propidium iodide/BrU staining by flow cytometry; format: functional; parameters: scale not given: the % may be the effect or the level left
# Enterococcus faecalis = assay: Antimicrobial activity against Enterococcus faecalis CCM 4224 up to 200 uM after 24 to 48 hrs by broth microdilution method; format: functional, organism-based
# Staphylococcus aureus [25] = assay: Antimicrobial activity against Staphylococcus aureus CCM 3953 up to 200 uM after 24 to 48 hrs by broth microdilution method; format: functional, organism-based
# Escherichia coli [26] = assay: Antimicrobial activity against Escherichia coli CCM 3954 up to 200 uM after 24 to 48 hrs by broth microdilution method; format: functional, organism-based
# Pseudomonas aeruginosa [27] = assay: Antimicrobial activity against Pseudomonas aeruginosa CCM 395 up to 200 uM after 24 to 48 hrs by broth microdilution method; format: functional, organism-based
# Staphylococcus aureus [28] = assay: Antimicrobial activity against methicillin-resistant Staphylococcus aureus MRSA 4591 up to 200 uM after 24 to 48 hrs by broth microdilution method; format: functional, organism-based
# [29] = system: Staphylococcus haemolyticus; assay: Antimicrobial activity against methicillin-resistant Staphylococcus haemolyticus A1/16568 up to 200 uM after 24 to 48 hrs by broth microdilution method; format: functional, organism-based
# Escherichia coli [30] = assay: Antimicrobial activity against multidrug-resistant Escherichia coli C/16702 up to 200 uM after 24 to 48 hrs by broth microdilution method; format: functional, organism-based
# Pseudomonas aeruginosa [31] = assay: Antimicrobial activity against multidrug-resistant Pseudomonas aeruginosa A/16575 up to 200 uM after 24 to 48 hrs by broth microdilution method; format: functional, organism-based
# Candida parapsilosis = assay: Antifungal activity against Candida parapsilosis up to 200 uM after 24 to 48 hrs by broth microdilution method; format: functional, organism-based
# [32] = Metal chelating activity of the compound assessed as formation of Co2+ complex by UV-vis spectrometry; format: physicochemical
# [33] = Metal chelating activity of the compound assessed as formation of Cu2+ complex by UV-vis spectrometry; format: physicochemical
# [34] = Metal chelating activity of the compound assessed as formation of Fe3+ complex by UV-vis spectrometry; format: physicochemical
# [35] = Metal chelating activity of the compound assessed as formation of Zn2+ complex by UV-vis spectrometry; format: physicochemical
# [36] = Metal chelating activity of the compound assessed as formation of Mg2+ complex by UV-vis spectrometry; format: physicochemical
# [37] = Metal chelating activity of the compound assessed as formation of Fe2+ complex by UV-vis spectrometry; format: physicochemical
# [38] = Metal chelating activity of the compound assessed as formation of Mn2+ complex by UV-vis spectrometry; format: physicochemical
# [39] = Metal chelating activity of the compound assessed as formation of Cr3+ complex by UV-vis spectrometry; format: physicochemical
# Nucleic Acid [40] = assay: Binding affinity to DNA (unknown origin) assessed as DNA intercalation by UV-visible spectrophotometry in presence of Co2+; format: nucleic-acid assay
# Nucleic Acid [41] = assay: Binding affinity to DNA (unknown origin) assessed as DNA intercalation by UV-visible spectrophotometry in presence of Cu2+; format: nucleic-acid assay
smiles,measurement,setting,value
O=C(N/N=C/c1cc(O)ccc1O)c1ccc2c3c(ccc2c1)N1Cc2c(ccc4cc(C(=O)N/N=C/c5cc(O)ccc5O)ccc24)N(C3)C1,Activity,Nucleic Acid [1],Active
same,Ratio IC50,BJ [2],63.2
same,Ratio IC50,K562 [3],8
same,Ratio IC50,BJ [4],13.8
same,Ratio IC50,A549 [5],20.9
same,Ratio IC50,A549 [6],20.9
same,Ratio IC50,BJ [7],9.1
same,Ratio IC50,HCT-116 [8],9.1
same,Ratio IC50,BJ [9],29
same,Ratio IC50,HCT-116 [10],29
same,IC50,[11],2590 nM
same,IC50,K562 [12],440 nM
same,IC50,[13],390 nM
same,IC50,[14],120 nM
same,Activity,CCRF-CEM [15],3.99%
same,Activity,CCRF-CEM [16],9.74%
same,Activity,CCRF-CEM [17],21.32%
same,Activity,CCRF-CEM [18],44.72%
same,Activity,CCRF-CEM [19],17.9%
same,Activity,CCRF-CEM [20],20.46%
same,Activity,CCRF-CEM [21],2.34%
same,Activity,CCRF-CEM [22],2.39%
same,Activity,CCRF-CEM [23],55.96%
same,Activity,CCRF-CEM [24],43.16%
same,Activity,Enterococcus faecalis,inactive
same,Activity,Staphylococcus aureus [25],inactive
same,Activity,Escherichia coli [26],inactive
same,Activity,Pseudomonas aeruginosa [27],inactive
same,Activity,Staphylococcus aureus [28],inactive
same,Activity,[29],inactive
same,Activity,Escherichia coli [30],inactive
same,Activity,Pseudomonas aeruginosa [31],inactive
same,Activity,Candida parapsilosis,inactive
same,Activity,[32],Active
same,Activity,[33],Active
same,Activity,[34],Active
same,Activity,[35],Active
same,Activity,[36],Not Active
same,Activity,[37],Not Active
same,Activity,[38],Not Active
same,Activity,[39],Not Active
same,Activity,Nucleic Acid [40],Active
same,Activity,Nucleic Acid [41],Active
O=C(N/N=C/c1nccc2ccccc12)c1ccc2c3c(ccc2c1)N1Cc2c(ccc4cc(C(=O)N/N=C/c5nccc6ccccc56)ccc24)N(C3)C1,Activity,Nucleic Acid [1],Active
same,Ratio IC50,BJ [2],172
same,Ratio IC50,K562 [3],121.9
same,Ratio IC50,BJ [4],9.9
same,Ratio IC50,A549 [5],5.4
same,Ratio IC50,A549 [6],5.4
same,Ratio IC50,BJ [7],5.7
same,Ratio IC50,HCT-116 [8],5.7
same,Ratio IC50,BJ [9],4
same,Ratio IC50,HCT-116 [10],4
same,IC50,[11],6290 nM
same,IC50,K562 [12],820 nM
same,IC50,[13],17700 nM
same,IC50,[14],25300 nM
same,Activity,CCRF-CEM [15],8.4%
same,Activity,CCRF-CEM [16],10.73%
same,Activity,CCRF-CEM [17],46.56%
same,Activity,CCRF-CEM [18],38.56%
same,Activity,CCRF-CEM [19],15.35%
same,Activity,CCRF-CEM [20],13.57%
same,Activity,CCRF-CEM [21],1.65%
same,Activity,CCRF-CEM [22],1.52%
same,Activity,CCRF-CEM [23],43.36%
same,Activity,CCRF-CEM [24],16.94%
same,Activity,Enterococcus faecalis,inactive
same,Activity,Staphylococcus aureus [25],inactive
same,Activity,Escherichia coli [26],inactive
same,Activity,Pseudomonas aeruginosa [27],inactive
same,Activity,Staphylococcus aureus [28],inactive
same,Activity,[29],inactive
same,Activity,Escherichia coli [30],inactive
same,Activity,Pseudomonas aeruginosa [31],inactive
same,Activity,Candida parapsilosis,inactive
same,Activity,[32],Active
same,Activity,[33],Active
same,Activity,[34],Active
same,Activity,[35],Active
same,Activity,[36],Not Active
same,Activity,[37],Not Active
same,Activity,[38],Not Active
same,Activity,[39],Not Active
same,Activity,Nucleic Acid [40],Active
same,Activity,Nucleic Acid [41],Active
COc1ccc(O)c(/C=N/NC(=O)c2ccc3c4c(ccc3c2)N2Cc3c(ccc5cc(C(=O)N/N=C/c6cc(OC)ccc6O)ccc35)N(C4)C2)c1,Activity,Nucleic Acid [1],Active
same,Ratio IC50,BJ [2],162.3
same,Ratio IC50,K562 [3],357.2
same,Ratio IC50,BJ [4],137.7
same,Ratio IC50,A549 [5],123.2
same,Ratio IC50,A549 [6],123.2
same,Ratio IC50,BJ [7],622.3
same,Ratio IC50,HCT-116 [8],622.3
same,Ratio IC50,BJ [9],495
same,Ratio IC50,HCT-116 [10],495
same,IC50,[11],2140 nM
same,IC50,K562 [12],80 nM
same,IC50,[13],50 nM
same,IC50,[14],60 nM
same,Activity,CCRF-CEM [15],12.97%
same,Activity,CCRF-CEM [16],21.74%
same,Activity,CCRF-CEM [17],39.05%
same,Activity,CCRF-CEM [18],54.03%
same,Activity,CCRF-CEM [19],15.97%
same,Activity,CCRF-CEM [20],12.4%
same,Activity,CCRF-CEM [21],0.99%
same,Activity,CCRF-CEM [22],0.67%
same,Activity,CCRF-CEM [23],31.78%
same,Activity,CCRF-CEM [24],56.37%
same,Activity,Enterococcus faecalis,inactive
same,Activity,Staphylococcus aureus [25],inactive
same,Activity,Escherichia coli [26],inactive
same,Activity,Pseudomonas aeruginosa [27],inactive
same,Activity,Staphylococcus aureus [28],inactive
same,Activity,[29],inactive
same,Activity,Escherichia coli [30],inactive
same,Activity,Pseudomonas aeruginosa [31],inactive
same,Activity,Candida parapsilosis,inactive
same,Activity,[32],Active
same,Activity,[33],Active
same,Activity,[34],Active
same,Activity,[35],Active
same,Activity,[36],Not Active
same,Activity,[37],Not Active
same,Activity,[38],Not Active
same,Activity,[39],Not Active
same,Activity,Nucleic Acid [40],Active
same,Activity,Nucleic Acid [41],Active
